In ChEMBL document CHEMBL2010647, “N-Methylated sst2 Selective Somatostatin Cyclic Peptide Analogue as a Potent Candidate for Treating Neurogenic Inflammation” (ACS Med Chem Lett, 2011):
Calls of active or inactive are those of the source. The rule behind the calls is not given here.

Assays:
Rattus norvegicus = test: Antiinflammatory activity in rat assessed as inhibition of mustard oil-evoked acute neurogenic plasma protein extravasation in paw skin at 100 ug/kg, ip […] administered 10 mins before induction of inflammation; assay type: functional
Procedure, shortened: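 Rats received peptide 100 μg/kg ip 10 min before inflammation was induced with 1% mustard oil on dorsal paw skin; solvent-only controls run alongside. Read-out: Evans blue accumulated per g wet skin, given as mean + SEM, n = 6–10. Tested in blocks of 14–15 rats per day over 6 days, with treatments randomized. Mann–Whitney U test vs solvent.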

[1] = target: Somatostatin receptor type 3 (Homo sapiens, UniProt P32745); test: Binding affinity to human sst3 by in vitro receptor autoradiography assay
Chain of Somatostatin receptor type 3 (P32745 whole entry): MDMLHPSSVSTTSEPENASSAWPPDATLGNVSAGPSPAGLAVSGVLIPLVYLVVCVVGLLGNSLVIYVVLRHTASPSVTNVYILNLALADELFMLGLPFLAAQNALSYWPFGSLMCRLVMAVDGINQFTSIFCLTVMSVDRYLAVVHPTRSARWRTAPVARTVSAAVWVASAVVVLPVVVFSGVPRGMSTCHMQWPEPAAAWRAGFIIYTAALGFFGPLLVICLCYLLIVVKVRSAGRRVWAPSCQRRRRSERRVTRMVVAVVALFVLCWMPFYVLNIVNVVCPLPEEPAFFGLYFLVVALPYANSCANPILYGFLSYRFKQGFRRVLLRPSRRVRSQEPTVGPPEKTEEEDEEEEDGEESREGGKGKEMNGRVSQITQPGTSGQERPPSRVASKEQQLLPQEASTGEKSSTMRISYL

[2] = target: Somatostatin receptor type 1 (Homo sapiens, UniProt P30872); test: Binding affinity to human sst1 by in vitro receptor autoradiography assay
Chain of Somatostatin receptor type 1 (P30872 whole entry): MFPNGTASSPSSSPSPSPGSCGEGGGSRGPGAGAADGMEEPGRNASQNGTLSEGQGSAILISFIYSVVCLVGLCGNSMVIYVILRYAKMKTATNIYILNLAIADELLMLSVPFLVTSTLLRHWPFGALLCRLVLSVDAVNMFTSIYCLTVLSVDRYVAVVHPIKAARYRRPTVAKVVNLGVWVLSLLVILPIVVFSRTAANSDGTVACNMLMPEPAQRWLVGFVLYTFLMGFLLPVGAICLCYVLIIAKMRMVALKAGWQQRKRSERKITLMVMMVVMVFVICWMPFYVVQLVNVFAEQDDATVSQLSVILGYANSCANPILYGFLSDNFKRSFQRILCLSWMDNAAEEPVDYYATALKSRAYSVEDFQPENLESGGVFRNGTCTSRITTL

[3] = target: Somatostatin receptor type 2 (Homo sapiens, UniProt P30874); test: Binding affinity to human sst2 by in vitro receptor autoradiography assay
Chain of Somatostatin receptor type 2 (P30874 whole entry): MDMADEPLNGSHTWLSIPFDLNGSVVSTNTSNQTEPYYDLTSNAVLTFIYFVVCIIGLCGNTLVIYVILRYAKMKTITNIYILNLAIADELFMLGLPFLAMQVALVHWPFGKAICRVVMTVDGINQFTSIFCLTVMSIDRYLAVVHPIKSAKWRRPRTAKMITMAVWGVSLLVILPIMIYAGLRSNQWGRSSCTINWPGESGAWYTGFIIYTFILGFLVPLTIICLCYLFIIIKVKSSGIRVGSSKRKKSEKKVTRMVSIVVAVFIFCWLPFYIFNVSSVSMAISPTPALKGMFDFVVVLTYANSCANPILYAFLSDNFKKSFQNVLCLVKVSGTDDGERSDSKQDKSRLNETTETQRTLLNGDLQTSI

[4] = target: Somatostatin receptor type 2 (Rattus norvegicus) (UniProt P30680); test: Inhibition of sst2 in rat trachea assessed as effect on EFS-induced CGRP release in stimulated and poststimulated tracheal fraction at 500 nM after 8 mins by radioimmunoassay technique relative to control; assay type: tissue-based; design: scale not given: the % may be the effect or the level left
Chain of Somatostatin receptor type 2 (Rattus norvegicus) (P30680 whole entry, the tested form may be a part): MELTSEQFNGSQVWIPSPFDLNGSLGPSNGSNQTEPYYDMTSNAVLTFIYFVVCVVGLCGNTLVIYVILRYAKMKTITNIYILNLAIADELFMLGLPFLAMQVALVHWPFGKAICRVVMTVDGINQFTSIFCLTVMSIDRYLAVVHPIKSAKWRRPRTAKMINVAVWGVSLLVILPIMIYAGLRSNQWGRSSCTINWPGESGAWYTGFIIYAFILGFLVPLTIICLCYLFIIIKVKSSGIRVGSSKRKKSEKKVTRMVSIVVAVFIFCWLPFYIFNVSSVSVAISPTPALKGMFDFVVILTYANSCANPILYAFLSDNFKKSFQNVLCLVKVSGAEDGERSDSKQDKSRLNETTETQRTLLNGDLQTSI
Procedure, shortened: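 Whole tracheae from exsanguinated, deeply anaesthetised rats, two per 1.8 mL organ bath, equilibrated 60 min with oxygenated Krebs (pH 7.2, 37 °C, 1 mL/min perfusion). Three static 8 min fractions; EFS (40 V, 0.1 ms, 10 Hz, 120 s) in the second. Peptide (500 nM) added at the start of fractions 2 and 3. CGRP measured by RIA in 200 μL samples, normalised to wet tissue weight; n = 5.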

[5] = target: Somatostatin receptor type 5 (Homo sapiens, UniProt P35346); test: Binding affinity to human sst5 by in vitro receptor autoradiography assay
Chain of Somatostatin receptor type 5 (P35346 whole entry): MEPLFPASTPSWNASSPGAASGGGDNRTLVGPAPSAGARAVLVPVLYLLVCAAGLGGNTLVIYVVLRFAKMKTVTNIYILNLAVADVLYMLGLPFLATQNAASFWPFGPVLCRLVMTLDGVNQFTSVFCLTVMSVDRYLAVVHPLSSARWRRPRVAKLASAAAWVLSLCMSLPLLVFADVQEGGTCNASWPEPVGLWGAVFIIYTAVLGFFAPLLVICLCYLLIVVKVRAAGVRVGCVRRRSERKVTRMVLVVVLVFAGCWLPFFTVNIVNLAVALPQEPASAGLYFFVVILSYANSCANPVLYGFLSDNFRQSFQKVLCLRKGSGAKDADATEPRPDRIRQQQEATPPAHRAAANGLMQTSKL

[6] = target: Somatostatin receptor type 4 (Homo sapiens, UniProt P31391); test: Binding affinity to human sst4 by in vitro receptor autoradiography assay
Chain of Somatostatin receptor type 4 (P31391 whole entry): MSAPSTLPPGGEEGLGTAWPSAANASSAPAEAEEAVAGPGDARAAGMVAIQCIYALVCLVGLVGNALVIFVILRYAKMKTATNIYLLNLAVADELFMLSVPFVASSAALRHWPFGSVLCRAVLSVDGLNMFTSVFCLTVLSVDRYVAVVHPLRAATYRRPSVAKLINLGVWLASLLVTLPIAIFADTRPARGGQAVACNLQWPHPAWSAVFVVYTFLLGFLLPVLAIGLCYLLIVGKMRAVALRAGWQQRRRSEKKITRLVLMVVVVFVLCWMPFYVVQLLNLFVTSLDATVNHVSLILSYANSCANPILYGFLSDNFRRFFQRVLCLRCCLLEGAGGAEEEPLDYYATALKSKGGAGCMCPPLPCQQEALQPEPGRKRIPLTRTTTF

Question: Which inhibition in vivo at 0.1 mg/kg (Rattus norvegicus) does the source give for `CC(C)[C@@H]1NC(=O)[C@H](CCCCN)N(C)C(=O)[C@@H](Cc2c[nH]c3ccccc23)N(C)C(=O)[C@H](Cc2ccc(O)cc2)NC(=O)[C@H](C)N(C)C(=O)[C@H](Cc2ccccc2)N(C)C1=O` here?
Answer: The inhibition in vivo at 0.1 mg/kg was 40%.

Question: What about the IC50 [1] of the same molecule?
Answer: The IC50 was 200 nM.

Question: What about the IC50 [2] of the same molecule?
Answer: Its IC50 is greater than 1000 nM.

Question: What about the IC50 [3] of the same molecule?
Answer: Its IC50 is 44 nM.

Question: And the Activity [4]?
Answer: Its Activity is 100%.

Question: What about the IC50 [5] of the same molecule?
Answer: Its IC50 is 263 nM.

Question: And the IC50 [6]?
Answer: The IC50 was greater than 1000 nM.

Question: With `CC(C)[C@@H]1NC(=O)[C@H](CCCCN)N(C)C(=O)[C@@H](Cc2c[nH]c3ccccc23)NC(=O)[C@H](Cc2ccc(O)cc2)NC(=O)[C@H](C)N(C)C(=O)[C@H](Cc2ccccc2)N(C)C1=O` as the molecule, how does the IC50 [1] read?
Answer: Its IC50 is 175 nM.

Question: What about the IC50 [2] of the same molecule?
Answer: Its IC50 is greater than 1000 nM.

Question: And the IC50 [3]?
Answer: Its IC50 is 4.1 nM.

Question: And the Activity [4]?
Answer: Its Activity is 343%.

Question: What about the IC50 [5] of the same molecule?
Answer: The IC50 was 137 nM.

Question: And the IC50 [6]?
Answer: Its IC50 is 373 nM.

Question: What does the source list for `CC(C)[C@@H]1NC(=O)[C@H](CCCCN)N(C)C(=O)[C@@H](Cc2c[nH]c3ccccc23)N(C)C(=O)[C@H](Cc2ccc(O)cc2)NC(=O)[C@H](C)N(C)C(=O)[C@H](Cc2ccccc2)NC1=O`?
Answer: inhibition (Rattus norvegicus): inactive; IC50 [1]: 172 nM; IC50 [2]: > 1000 nM; IC50 [3]: 3.1 nM; Activity [4]: 153%; IC50 [5]: 196 nM; IC50 [6]: > 1000 nM

Question: `CC(C)[C@@H]1NC(=O)[C@H](CCCCN)N(C)C(=O)[C@@H](Cc2c[nH]c3ccccc23)NC(=O)[C@H](Cc2ccc(O)cc2)NC(=O)[C@H](C)N(C)C(=O)[C@H](Cc2ccccc2)NC1=O` was tested. Which inhibition (Rattus norvegicus) did it give?
Answer: Its inhibition is “inactive”.

Question: What about the IC50 [1] of the same molecule?
Answer: The IC50 was 308 nM.

Question: What about the IC50 [2] of the same molecule?
Answer: Its IC50 is greater than 1000 nM.

Question: What about the IC50 [3] of the same molecule?
Answer: The IC50 was 4.2 nM.

Question: And the Activity [4]?
Answer: Its Activity is 182%.

Question: What about the IC50 [5] of the same molecule?
Answer: Its IC50 is 247 nM.

Question: And the IC50 [6]?
Answer: Its IC50 is greater than 1000 nM.

Question: How did the IC50 [1] turn out when `CC(C)[C@@H]1NC(=O)[C@H](CCCCN)NC(=O)[C@@H](Cc2c[nH]c3ccccc23)N(C)C(=O)[C@H](Cc2ccc(O)cc2)NC(=O)[C@H](C)N(C)C(=O)[C@H](Cc2ccccc2)NC1=O` was run?
Answer: Its IC50 is 205 nM.

Question: And the IC50 [2]?
Answer: The IC50 was greater than 1000 nM.

Question: And the IC50 [3]?
Answer: The IC50 was 5.5 nM.

Question: What about the Activity [4] of the same molecule?
Answer: Its Activity is 360%.

Question: And the IC50 [5]?
Answer: The IC50 was 126 nM.

Question: What about the IC50 [6] of the same molecule?
Answer: The IC50 was greater than 1000 nM.

Question: Which results are given for `CC(C)[C@@H]1NC(=O)[C@H](CCCCN)NC(=O)[C@@H](Cc2c[nH]c3ccccc23)NC(=O)[C@H](Cc2ccc(O)cc2)NC(=O)[C@H](C)N(C)C(=O)[C@H](Cc2ccccc2)N(C)C1=O`?
Answer: IC50 [1]: 98 nM; IC50 [2]: > 1000 nM; IC50 [3]: 4.4 nM; Activity [4]: 355%; IC50 [5]: 53 nM; IC50 [6]: > 1000 nM

Question: `CC(C)[C@@H]1NC(=O)[C@H](CCCCN)NC(=O)[C@@H](Cc2c[nH]c3ccccc23)N(C)C(=O)[C@H](Cc2ccc(O)cc2)NC(=O)[C@H](C)N(C)C(=O)[C@H](Cc2ccccc2)N(C)C1=O` was tested. Which IC50 [1] did it give?
Answer: Its IC50 is 82 nM.

Question: What about the IC50 [2] of the same molecule?
Answer: Its IC50 is greater than 1000 nM.

Question: What about the IC50 [3] of the same molecule?
Answer: The IC50 was 45 nM.

Question: And the Activity [4]?
Answer: Its Activity is 268%.

Question: And the IC50 [5]?
Answer: The IC50 was 76 nM.

Question: What about the IC50 [6] of the same molecule?
Answer: Its IC50 is greater than 1000 nM.

Question: How did the IC50 [1] turn out when `CC(C)[C@@H]1NC(=O)[C@H](CCCCN)NC(=O)[C@@H](Cc2c[nH]c3ccccc23)NC(=O)[C@H](Cc2ccc(O)cc2)NC(=O)[C@H](C)N(C)C(=O)[C@H](Cc2ccccc2)NC1=O` [SEGLITIDE] was run?
Answer: Its IC50 is 105 nM.

Question: What about the IC50 [2] of the same molecule?
Answer: The IC50 was greater than 1000 nM.

Question: And the Activity [4]?
Answer: The Activity was 294%.

Question: And the IC50 [5]?
Answer: The IC50 was 81 nM.
